ChEMBL document CHEMBL5321217, “Identification of pyrrolo[3',4':3,4]cyclohepta[1,2-d][1,2]oxazoles as promising new candidates for the treatment of lymphomas” (Eur J Med Chem, 2023)
Calls of active or inactive are those of the source. The rule behind the calls is not given here.

Experiments:
Tubulin (Homo sapiens) [1] = molecular target: T1, Tubulin (Homo sapiens) (UniProt P68371+Q9H4B7+P0DPH7+P68366+Q13509+Q71U36+P04350+Q3ZCM7+P07437+P68363+Q9BQE3+Q6PEY2+Q13885+Q9BVA1+Q9BUF5); test: Inhibition of [3H]colchicine binding to tubulin (unknown origin) at 5 uM relative to control; type: protein-complex assay
How it was run: (§1)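 Colchicine-site competition: 0.5 μM tubulin with 5.0 μM [3H]colchicine and inhibitor at 5.0 μM, or 25 μM where stated.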

Tubulin = test: Inhibition of tubulin assembly (unknown origin); type: protein-complex assay, Homo sapiens
VL51 [2] = test: Induction of cell cycle arrest in human VL51 cells assessed as accumulation of cells at G2/M phase at 5 uM incubated for 24 hrs by PI staining based flow cytometry analysis; type: functional
How it was run: (§2)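 Seeding in 6-well plates, 2 mL medium: A549 5×10^4, CCRF-CEM 2.5×10^5, VL51 2.0×10^5. 24 h treatment, A549 detached with trypsin-EDTA. Cells fixed in 70% ice-cold ethanol, PI-labelled, analysed by flow cytometry. Mean of two independent experiments.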

[3] = Cytotoxicity against resting human PBL cells assessed as inhibition of cell growth measured after 72 hrs by MTT assay; type: toxicity, cell-based; conditions: resting human peripheral blood lymphocytes (PBL)
A549 = test: Induction of cell cycle arrest in human A549 cells assessed as accumulation of cells at G2/M phase at 5 uM incubated for 24 hrs by PI staining based flow cytometry analysis; type: functional; how it was run: as §2
VL51 [4] = test: Induction of cell cycle arrest in human VL51 cells assessed as increase in mitotic cells at 0.5 to 1 uM incubated for 24 hrs by PI staining based flow cytometry analysis; type: functional; conditions: dose 0.5-1 µM
CCRF-CEM = test: Induction of cell cycle arrest in human CCRF-CEM cells assessed as accumulation of cells at G2/M phase at 10 uM incubated for 24 hrs by PI staining based flow cytometry analysis; type: functional; how it was run: as §2
VL51 [5] = test: Induction of mitochondrial membrane potential depolarization in human VL51 cells at 0.5 to 1 uM measured after 24 hrs by JC-1 fluorescent dye based flow cytometry analysis; type: functional, cell-based; conditions: dose 0.5-1 µM
How it was run: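 VL51 cells treated 24 h at 0.5 and 1.0 μM, labelled with JC-1, analysed by flow cytometry in FL1 and FL2 channels.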

Tubulin (Homo sapiens) [6] = molecular target: T1, Tubulin (Homo sapiens); test: Inhibition of [3H]colchicine binding to tubulin (unknown origin) at 25 uM relative to control; type: protein-complex assay; how it was run: as §1
[7] = Cytotoxicity against PHA-induced human PBL cells assessed as inhibition of cell growth measured after 72 hrs by MTT assay; type: toxicity, cell-based; conditions: PHA-induced human peripheral blood lymphocytes (PBL)

| inhibition (Tubulin (Homo sapiens) [1]) | IC50 (Tubulin) | inhibition (Tubulin (Homo sapiens) [6]) | SMILES | Activity (VL51 [2]) | IC50 at 72 h [3] | Activity (A549) | Activity (VL51 [4]) | Activity (CCRF-CEM) | Activity (VL51 [5]) | IC50 at 72 h [7] |
| --- | --- | --- | --- | --- | --- | --- | --- | --- | --- | --- |
| 7.7% | 4.6 µM |  | COc1ccc(Cn2cc3c(c2-c2ccc(OC)cc2)CCCc2cnoc2-3)cc1 |  |  |  |  |  |  |  |
| 1.8% | 1.1 µM | 19% | COc1ccc(Cn2cc3c(c2-c2ccccc2)CCCc2cnoc2-3)cc1 | Active | > 10 µM | Active | inactive | Active | inactive | > 10 µM |
